NPY Y1 blocker – NPY-Y1 receptor antagonists, primary screen, cell-based | 1% of 200,000 active | inhibition, % at 3.6 µM | HEK293-CNG Y1 cells, membrane potential fluorescence; NPY at EC95, then isoproterenol | AID 1040, 2008;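 active means inhibition above the campaign mean inhibition of all tested compounds plus 3 SD, cut at about 20% in these data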;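 further: 0% = DMSO wells given NPY plus isoproterenol and 100% = isoproterenol alone without NPY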
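Material: HEK293 Y1/CNG channel cell line | Also added: NPY (25 nM), isoproterenol (1 µM), Ro 20-1724 (25 µM) | Compound: One concentration, 3.6 µM, in 0.4% DMSO | Schedule: 3 h dye uptake, 1 h room-temperature compound, 45 min post-isoproterenol | Signal: Membrane-potential fluorescent dye readout | Read-out: % inhibition of NPY effect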
INS promoter inh – inhibitors of insulin promoter-driven GFP, primary screen, imaging, TRM-6 cells, eGFP reporter, cell count; 0.9% of 130,000 active; inhibition, % at 2 µM; reporter expression induced with tamoxifen;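 active means inhibition above the mean plus 3 SD, with well images judged a real hit on visual review, cut at about 60% in these data, passing the limit was not always enough; inconclusive means inhibition over the cutoff but images rejected on review; inactive means inhibition not above the cutoff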
RAM network inh – inhibitors of the yeast RAM network, primary screen, dse1pr::URA3 reporter, 5-FOA selection. inhibition, % at 50 µM. S. cerevisiae dse1pr::URA3 reporter, 5-FOA growth OD615, 2 d; analog-sensitive cbk1-as2 kinase mutant strain. AID 868, 2007. 1.8% of 190,000 active;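 active means inhibition above a set limit, 3 SD over mean compound inhibition, cut at about 8.4% in these data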;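 further: 0% = DMSO-only wells with no growth and 100% = 10 µM 1-NA-PP1 full growth; inhibition rescues growth on 5-FOA so higher OD means more RAM inhibition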
NPY-Y2 PAM-ag – NPY-Y2 potentiators or agonists, primary screen, cell-based. cells expressing NPY-Y2, potentiator/agonist read-out. activation, % at 3.6 µM. 0.45% of 220,000 active. AID 1359, 2008; in the data active means activation above about 27%;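 further: cells stimulated with NPY near EC25 plus isoproterenol at EC100; 0% = vehicle plus submaximal agonist and 100% = vehicle plus saturating agonist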
Target sequence (P49146 whole entry, looked up): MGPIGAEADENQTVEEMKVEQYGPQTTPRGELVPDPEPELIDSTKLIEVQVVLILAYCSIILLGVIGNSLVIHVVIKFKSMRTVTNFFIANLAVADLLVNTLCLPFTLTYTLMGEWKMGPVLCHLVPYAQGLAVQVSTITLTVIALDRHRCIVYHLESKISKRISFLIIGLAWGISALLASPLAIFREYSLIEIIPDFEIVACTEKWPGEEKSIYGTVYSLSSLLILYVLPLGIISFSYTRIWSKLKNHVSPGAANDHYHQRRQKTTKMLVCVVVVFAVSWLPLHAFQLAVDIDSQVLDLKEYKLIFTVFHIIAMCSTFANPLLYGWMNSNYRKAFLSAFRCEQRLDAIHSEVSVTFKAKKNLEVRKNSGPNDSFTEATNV
NPY Y2 blocker – NPY-Y2 receptor antagonists, primary screen, cell-based; AID 793, 2007; 0.99% of 140,000 active; inhibition, % at 2.7 µM; Neuropeptide Y receptor type 2 (Homo sapiens), P49146; NPY-Y2 expressing cells, antagonist mode; in the data active means inhibition above about 17%;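 further: 0% = vehicle with agonist challenge and 100% = reference antagonist with challenge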
NPY1 pot ag – NPY-Y1 receptor potentiators or agonists, primary screen, cell-based | 0.37% of 220,000 active | AID 1304, 2008 | Neuropeptide Y receptor type 1 (Homo sapiens), P25929 | activation, % at 3.6 µM | NPY-Y1 expressing cells, potentiator/agonist activation; in the data active means activation above about 33%, passing the limit was not always enough;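 further: cells stimulated with NPY at EC10 then isoproterenol at EC100; 0% = low agonist plus stimulus and 100% = saturating agonist plus stimulus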
RAM efflux-def – 5-FOA growth of efflux-deficient control yeast, dose response, counter-screen for RAM network inhibitor project, S. cerevisiae, OD615. max inhibition, %. 1,200 tested, under 10 active. shares compounds with RAM network inh. S. cerevisiae efflux-deficient reporter strain, 5-FOA growth OD615, 2 days. AID 1305, 2008; call rule not given here;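 further: plate controls were vehicle for no effect and reference inhibitor for full effect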
* marks the source's active call; other numbers are inactive results; ? = inconclusive; · = no result given. Sampled rows, rich in hits. Any-hit rate of the full collection: about 3.8%.

SMILES	NPY Y1 blocker	INS promoter inh	RAM network inh	NPY-Y2 PAM-ag	NPY Y2 blocker	NPY1 pot ag	RAM efflux-def
CCCCOc1ccccc1NC(=O)c1scc2c1OCCO2	10	-75	13*	-30	·	-28	5
COc1cccc(/C=C2\SC(=S)N(C(Cc3ccccc3)C(=O)O)C2=O)c1 (stereo not given)	3	·	12*	-12	·	-11	1
Fc1ccc(Nc2nnc(C(F)(F)F)s2)cc1	·	·	·	6	·	7	·
CCOC(=O)C(C)(C)Sc1nc2c(cnn2-c2ccc(Cl)cc2)c(=O)[nH]1	-1	·	14*	4	2	12	3
CN(C[C@@H](CC1CCCCC1)N(C[C@H](Cc1ccccc1)N(CCc1ccccc1)N=O)N=O)N=O	3	·	14*	-9	·	10	4
COC(=O)c1c(CSc2ccc(C)c(C)c2)noc1C(=O)NCc1ccc(OC)cc1	23*	-9	12*	-35	22*	-15	2
O=C(CSCc1ccccc1)Nc1cccc(C(=O)Nc2ccccc2C(=O)O)c1	-4	·	13*	1	4	-4	2
CCc1nnc(NC(=O)c2ccc(S(=O)(=O)N3CCCCC3C)cc2)s1 (stereo not given)	-5	·	3	-5	0	13	·
Cc1ccc(NC(=S)NCCC(c2ccccc2)c2ccccc2)c(C)c1	3	-4	6	-14	5	4	·
COc1ccc(CN(C(=O)CSc2nnc(-c3ccc(F)cc3)o2)c2ccc(F)cc2)cc1	6	-115	7	-10	12	-24	·
COCC(=O)N1CCC(n2nnc3cc(C(F)(F)F)ccc32)CC1	-2	·	1	-9	·	10	·
CCOC(=O)C1CCCN(c2ncnc3c2cnn3-c2ccc(OC)cc2)C1 (stereo not given)	5	-82	0	2	2	-5	·
CCCc1nn(C)c(C(=O)Nc2ccc(C(C)(C)C)cc2)c1Cl	4	-63	13*	-10	9	-6	4
CC[n+]1c(/C=C/N(C)c2ccccc2)oc2ccc(Cl)cc21	5	·	3	-4	4	-8	·
C=CCc1ccccc1OCC(O)Cn1ccnc1C (stereo not given)	3	·	-1	20	6	12	·
COCCNC(=O)NC(=O)CSc1nc(C)c(C)c(C)n1	-3	-17	2	-13	·	10	·
N#C/C(=C\Nc1ccccc1SC(F)(F)F)c1nc(-c2ccccc2)cs1	-3	-4	12*	-11	6	-11	3
COc1ccc(C(C)=O)cc1COC(=O)c1ccc2c(c1)OCO2	7	·	8	-10	11	-8	·
CSc1nc(Cl)c(Cc2ccc(OC(C)C)cc2)c(N2CCOCC2)n1	12	·	12*	-6	4	-32	2
CCN(CC)S(=O)(=O)c1ccc(C(=O)OCC(=O)NCCN2C(=O)CSC2=O)cc1	1	·	3	4	·	1	·
COc1cc(C2C(C(=O)/C=C/c3ccccc3)=C(O)C(=O)N2c2ccccn2)ccc1O (stereo not given)	-6	35	5	17	·	24	·
COc1cc2c(=O)n(Cc3ccco3)c(=O)n(CC(=O)c3ccc(Br)cc3)c2cc1OC	2	-3	12*	7	5	-10	2
CON(C)S(=O)(=O)c1ccc2c(c1)N(Cc1ccc(C)cc1)C(=O)C1CCCN21 (stereo not given)	0	35	4	-14	·	-11	·
C=CCn1c(SCC(=O)NC2CCCCC2)nnc1-c1sc(N)nc1C	0	50	0	3	3	0	·
Cc1cc(C(=O)COc2ccc(Cl)cc2Br)c(C)n1C	11	27	12*	-18	·	-25	3
CCCCOc1nc2ccccc2nc1C(C#N)C(=O)NC1CCCCC1 (stereo not given)	-5	36	12*	-2	4	11	9
Cc1ccc(/C=N/Nc2ccnc3cc(Cl)ccc23)c(C)c1	6	·	4	1	4	-14	·
